Screens from PubChem.
VIM-2 inhibitor – blocks Pseudomonas aeruginosa VIM-2 metallo-beta-lactamase. purified VIM-2, nitrocefin hydrolysis, epi-absorbance fluorescence. inhibition, % at 5.6 µM. hit rate 0.89% among 290,000. AID 1527;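 active = inhibition above the mean of all tested compounds plus 3 SD, cutoff set per screening run, cut at about 7.5% in these data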;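 also: red hydrolysis product quenches plate fluorescence so inhibitors raise well fluorescence; 0% = enzyme with DMSO and 100% = DMSO without enzyme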
SUMO HTRF inh – blocks human SUMOylation mediated by UBC9; hit rate 0.36% among 290,000; AID 2006; HTRF SUMOylation assay, SAE1/SAE2 + UBC9, in vitro; P63279; inhibition, % at 35 µM; in the data active = inhibition above about 50%, passing the limit was not always enough
Target sequence (P63279 whole entry, looked up): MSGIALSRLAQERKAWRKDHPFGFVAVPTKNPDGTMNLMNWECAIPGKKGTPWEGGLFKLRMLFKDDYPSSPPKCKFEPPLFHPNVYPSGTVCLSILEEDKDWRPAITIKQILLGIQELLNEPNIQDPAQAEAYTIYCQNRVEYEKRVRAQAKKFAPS
FID counter – fluorescent intercalator displacement, NS3 helicase counter-screen; hit rate 0.17% among 290,000; inhibition, % at 7.9 µM; DNA fluorescent intercalator displacement, fluorescence; in the data active = inhibition above about 37%;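 also: 0% = vehicle and 100% = reference compound; higher means more ethidium bromide displaced from hairpin DNA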
IMP-1 inhibitor – blocks Pseudomonas aeruginosa IMP-1 metallo-beta-lactamase. purified IMP-1, nitrocefin hydrolysis, epi-absorbance fluorescence. inhibition, % at 5.6 µM. hit rate 0.45% among 290,000. AID 1556;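 active = inhibition above the mean plus 3 SD of all compounds in the same screening run, cut at about 4.5% in these data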;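 also: 0% = IMP-1 with DMSO and 100% = DMSO wells lacking enzyme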
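System: purified recombinant IMP-1 beta-lactamase. Medium: Zinc- and detergent-supplemented HEPES buffer, pH 7.1. Compound: one 5.6 µM dose […]. Schedule: 15 min preincubation plus 25 min reaction at 25 °C. Technique: Epi-absorbance fluorescence, 480 nm excitation, 530 nm emission.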
HCV NS3 hel inh – inhibitors of Hepatitis C virus NS3 helicase; NS3 helicase DNA unwinding, Cy5 molecular beacon fluorescence; inhibition, % at 10.9 µM; hit rate 0.56% among 290,000; AID 1800;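 active = inhibition above the mean of all tested compounds plus 3 SD, set per campaign, cut at about 35% in these data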;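 also: 0% = DMSO wells and 100% = thioflavine S control wells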
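System: NS3 helicase fragment of HCV / Schedule: 1 h at 25 °C / Control set: DMSO alone as 0% and 110 µM thioflavine S as 100% / Reagent: Cy5/quencher beacon DNA duplex and ATP to start / Technique: Cy5 fluorescence / Replication: singlicate / Evaluation: % inhibition of end-to-start signal ratio versus controls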
* marks the source's active call; other numbers are inactive results; · = no result given. Hits are enriched below; roughly 2.1% of the tested compounds scored in any of these assays.

SMILES	VIM-2 inhibitor	SUMO HTRF inh	FID counter	IMP-1 inhibitor	HCV NS3 hel inh
CSc1nnc(C)c(/C=C/Nc2ccc(F)cc2)n1	-2.1	-5.8	1.7	-1.4	13.3
O=C(Nc1nnc(SCC(=O)N2CCCCC2)s1)c1ccccc1F	9.2*	5.0	-22.9	0.7	20.2
Cc1oc2cc([N+](=O)[O-])c(O)c([N+](=O)[O-])c2c1C(=O)c1ccc(Cl)cc1	0.0	29.3	-26.2	-1.0	-1.5
CC1CCc2c(nc3sc4c(c3c2N)CCCC4)C1 (stereo not given)	8.1*	-3.5	3.1	-0.1	2.4
COc1ccc2c(c1)c1ncn(CCN3CCCC3)c(=O)c1n2C	2.7	23.8	18.8	-1.4	-1.8
CCn1c(=O)c2cc(C(=O)NCC(OC)OC)sc2c2ccccc21	6.7	16.9	-33.3	-4.7	-2.3
COC(=O)c1cc(OC)c(OC)cc1NC(=O)c1ccc(C)o1	9.2*	1.9	-25.9	-3.0	4.2
COc1ccc(-c2cc(C(=O)Nc3cccnc3)no2)cc1OC	1.2	5.3	-23.5	-0.5	-11.2
CCn1c(CNC(=O)c2cccc(C)c2)nnc1SCC(=O)NC1CCCC1	-2.7	1.4	-15.5	-1.8	4.5
Cn1ccnc1SCC(=O)c1cc2ccccc2o1	-0.3	12.7	-3.2	4.6*	12.0
O=C1/C(=C/c2cccs2)SC(=S)N1CC(=O)N1CCCCC1CCO (stereo not given)	0.9	·	-14.8	-0.7	-3.9
COc1ccc(S(=O)(=O)N2CCOCC2)cc1NC(=O)Cc1coc2cc(C)c(C)cc12	-1.2	-4.7	-34.9	70.5*	-14.4
COc1cc2[nH]c(=O)n(CCC(=O)N3CCC(N4CCCCC4)CC3)c(=O)c2cc1OC	7.8*	-19.5	0.0	-1.8	5.7
O=S(=O)(/C=C/c1ccccc1)NCc1ccccc1Cl	-3.7	8.4	-10.3	-0.9	-0.9
CC(C)C(NC(=O)c1ccc(C(C)(C)C)cc1)C(=O)NCC(c1ccccc1)N(C)C (stereo not given)	-0.3	3.2	36.8*	2.8	-57.9
Cc1cc(=O)oc2c(C)c(OCC(=O)NC3CC(C)(C)NC(C)(C)C3)ccc12	5.5	·	3.5	-2.1	-2.3
Cc1ccc(CC(=O)Nc2ccccc2N2CCOCC2)cc1C	-5.8	7.3	-16.3	6.3*	7.5
S=c1[nH]ncn2c1cc1oc3ccccc3c12	-1.3	10.7	1.1	-3.8	-2.5
COc1ccc(S(=O)(=O)N2CCOCC2)cc1NC(=O)Cc1ccccc1Cl	-1.1	0.9	-10.5	-4.0	-5.8
CCOc1ccc(-c2cc(NC(=O)c3c(F)cccc3F)c(C(=O)O)s2)cc1	1.0	6.4	21.8	0.5	32.0
CN1CCN(c2nc(-c3ccccc3Cl)nc3ccccc23)CC1	-1.2	21.1	5.9	-2.9	-2.5
O=C(NCc1cccnc1)C1c2ccccc2C(=O)N1Cc1ccco1 (stereo not given)	-0.3	2.9	-0.3	4.6*	4.0
CC(C)Cc1ccc(C(C)C(N)=NCCc2ccccc2)cc1 (stereo not given)	-0.6	-3.3	39.0*	0.8	-58.3
Brc1ccc2ncc(Br)cc2c1	-4.0	-9.3	-1.1	-4.2	7.5
COc1ccc(Nc2nnc(-c3ccncc3)s2)cc1Cl	1.1	2.0	0.3	17.0*	-6.8
SMILES	VIM-2 inhibitor	SUMO HTRF inh	FID counter	IMP-1 inhibitor	HCV NS3 hel inh
CNC(=O)C(=O)Nc1cc2c3c(c1)C(C)C(=O)N3CCC2 (stereo not given)	-1.9	-11.6	-5.3	-0.8	-0.5
COc1cc(CN2CCNC(=O)C2CC(=O)N(Cc2nccn2C)C(C)C)cc(OC)c1 (stereo not given)	-5.9	-1.1	-4.0	-1.2	1.7
CCN1CCN(c2nnc(-c3ccc(F)cc3)c3ccccc23)CC1	0.7	3.8	-1.2	-1.5	-12.6
CN(C)c1ccc(/C=C/c2ccc3ccccc3[n+]2C)cc1	-5.2	-78.9	41.7*	-10.9	-3.1
Cc1ccc(C)c(C(=O)C(C)OC(=O)CN2C(=O)NC3(CC(C)CC(C)(C)C3)C2=O)c1 (stereo not given)	-0.9	-12.5	-44.9	-2.4	-14.7
Cc1ccc(S(=O)(=O)N2CCN(C(=O)CC3CCCC3)CC2)cc1	3.4	2.6	-21.7	4.5*	1.8
CC1CCN(c2ccccc2NC(=S)NC(=O)C(C)(C)C)CC1	-0.3	9.6	-6.0	6.3*	-1.3
